ChEMBL document CHEMBL2057071, “Hit-to-lead investigation of a series of novel combined dopamine D2 and muscarinic M1 receptor ligands with putative antipsychotic and pro-cognitive potential” (Bioorg Med Chem Lett, 2012)

Columns and labels:
[1] = test system: Liver microsomes; test: Intrinsic clearance in human liver microsomes at 1 uM after 60 mins; assay type: ADME, Microsome; settings: 1 h
[2] = target: T1, Muscarinic acetylcholine receptor M1 (Homo sapiens) (UniProt P11229); test: Agonist activity at human M1 receptor expressed in CHO-K1 cells assessed as calcium mobilization at 10 uM for 6 mins by Calcium4-based staining; assay type: functional, cell-based
T1 sequence (whole entry): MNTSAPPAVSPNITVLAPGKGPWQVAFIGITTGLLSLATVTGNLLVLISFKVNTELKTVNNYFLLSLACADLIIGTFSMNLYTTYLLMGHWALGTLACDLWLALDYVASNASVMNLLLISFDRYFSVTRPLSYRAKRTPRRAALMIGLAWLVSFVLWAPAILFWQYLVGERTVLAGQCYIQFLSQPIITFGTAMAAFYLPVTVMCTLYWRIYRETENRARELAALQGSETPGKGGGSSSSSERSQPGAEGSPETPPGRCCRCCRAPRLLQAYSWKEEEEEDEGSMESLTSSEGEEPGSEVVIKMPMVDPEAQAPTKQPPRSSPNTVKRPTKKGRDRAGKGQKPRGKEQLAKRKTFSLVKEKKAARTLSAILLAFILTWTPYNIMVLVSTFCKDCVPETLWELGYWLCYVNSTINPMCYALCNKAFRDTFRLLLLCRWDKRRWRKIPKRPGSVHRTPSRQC
Outline: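 Functional agonism read as percent activity at 10 µM test concentration when no EC₅₀ could be established; means of two experiments.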

[3] = target: T2, D(2) dopamine receptor (Homo sapiens, UniProt P14416); test: Displacement of [3H]raclopride from human D2L receptor expressed in CHO cells after 60 mins by scintillation proximity assay; assay type: cell-based
T2 sequence (P14416 whole entry): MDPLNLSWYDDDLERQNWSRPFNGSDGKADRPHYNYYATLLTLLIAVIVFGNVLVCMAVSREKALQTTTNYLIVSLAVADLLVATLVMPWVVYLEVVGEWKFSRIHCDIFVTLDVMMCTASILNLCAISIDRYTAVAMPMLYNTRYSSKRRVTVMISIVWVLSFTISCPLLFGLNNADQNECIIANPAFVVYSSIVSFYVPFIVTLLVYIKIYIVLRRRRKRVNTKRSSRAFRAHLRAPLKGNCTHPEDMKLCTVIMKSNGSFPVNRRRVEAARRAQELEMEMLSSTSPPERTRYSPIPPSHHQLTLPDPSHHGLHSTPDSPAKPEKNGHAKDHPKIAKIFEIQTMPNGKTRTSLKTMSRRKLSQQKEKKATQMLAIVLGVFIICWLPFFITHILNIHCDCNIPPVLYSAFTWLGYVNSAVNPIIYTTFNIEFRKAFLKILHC

[4] = target: T3, Muscarinic acetylcholine receptor M1 (Homo sapiens, UniProt P11229); test: Agonist activity at human M1 receptor expressed in CHO-K1 cells assessed as calcium mobilization for 6 mins by Calcium4-based staining; assay type: functional, cell-based
T3 sequence (P11229 whole entry): T1 sequence (whole entry)

[5] = target: Voltage-gated inwardly rectifying potassium channel KCNH2 (Homo sapiens, UniProt Q12809); test: Inhibition of human ERG expressed in CHO cells after 30 mins by Rb+ flux assay
Voltage-gated inwardly rectifying potassium channel KCNH2, sequence (Q12809 whole entry): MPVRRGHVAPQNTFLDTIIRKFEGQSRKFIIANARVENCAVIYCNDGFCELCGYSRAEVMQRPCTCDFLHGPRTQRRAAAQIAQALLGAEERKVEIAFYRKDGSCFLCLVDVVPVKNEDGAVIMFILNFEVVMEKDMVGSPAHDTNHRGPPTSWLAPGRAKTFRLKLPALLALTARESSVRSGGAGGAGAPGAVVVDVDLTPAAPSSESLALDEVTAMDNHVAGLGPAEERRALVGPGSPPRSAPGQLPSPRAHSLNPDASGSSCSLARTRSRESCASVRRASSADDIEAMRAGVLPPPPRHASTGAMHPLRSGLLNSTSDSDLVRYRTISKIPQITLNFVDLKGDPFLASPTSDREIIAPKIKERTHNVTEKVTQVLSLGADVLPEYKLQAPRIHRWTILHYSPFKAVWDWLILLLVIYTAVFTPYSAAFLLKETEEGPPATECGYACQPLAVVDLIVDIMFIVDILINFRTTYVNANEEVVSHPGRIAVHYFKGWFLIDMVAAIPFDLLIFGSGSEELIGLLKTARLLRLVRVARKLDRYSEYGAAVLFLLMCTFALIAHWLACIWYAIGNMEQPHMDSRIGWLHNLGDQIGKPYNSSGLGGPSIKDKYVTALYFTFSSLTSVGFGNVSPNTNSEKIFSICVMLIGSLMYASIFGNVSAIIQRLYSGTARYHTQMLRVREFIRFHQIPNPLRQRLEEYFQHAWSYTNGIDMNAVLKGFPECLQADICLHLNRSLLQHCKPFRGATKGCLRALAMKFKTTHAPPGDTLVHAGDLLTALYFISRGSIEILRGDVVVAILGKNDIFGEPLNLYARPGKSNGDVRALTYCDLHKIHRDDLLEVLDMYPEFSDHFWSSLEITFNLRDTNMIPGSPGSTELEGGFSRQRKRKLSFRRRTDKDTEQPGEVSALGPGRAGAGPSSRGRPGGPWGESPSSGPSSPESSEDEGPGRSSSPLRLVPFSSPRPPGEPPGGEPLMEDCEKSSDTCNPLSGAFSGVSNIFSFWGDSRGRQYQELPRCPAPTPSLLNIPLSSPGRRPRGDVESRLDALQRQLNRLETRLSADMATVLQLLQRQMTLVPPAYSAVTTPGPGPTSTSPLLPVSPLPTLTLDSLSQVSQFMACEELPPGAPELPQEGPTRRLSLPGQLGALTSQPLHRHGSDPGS

[6] = Dissociation constant, pKa of the compound; assay type: physicochemical
[7] = Lipophilicity, logP of the compound; assay type: physicochemical; settings: octanol/water
[8] = target: Muscarinic acetylcholine receptor M3 (Homo sapiens) (UniProt P20309); test: Agonist activity at human muscarinic M3 receptor expressed in BHK-21 cells assessed as calcium mobilization atb 10 uM for 6 mins by Calcium4-based staining relative to acetylcholine; assay type: functional, cell-based
Muscarinic acetylcholine receptor M3 (Homo sapiens), sequence (P20309 whole entry, looked up): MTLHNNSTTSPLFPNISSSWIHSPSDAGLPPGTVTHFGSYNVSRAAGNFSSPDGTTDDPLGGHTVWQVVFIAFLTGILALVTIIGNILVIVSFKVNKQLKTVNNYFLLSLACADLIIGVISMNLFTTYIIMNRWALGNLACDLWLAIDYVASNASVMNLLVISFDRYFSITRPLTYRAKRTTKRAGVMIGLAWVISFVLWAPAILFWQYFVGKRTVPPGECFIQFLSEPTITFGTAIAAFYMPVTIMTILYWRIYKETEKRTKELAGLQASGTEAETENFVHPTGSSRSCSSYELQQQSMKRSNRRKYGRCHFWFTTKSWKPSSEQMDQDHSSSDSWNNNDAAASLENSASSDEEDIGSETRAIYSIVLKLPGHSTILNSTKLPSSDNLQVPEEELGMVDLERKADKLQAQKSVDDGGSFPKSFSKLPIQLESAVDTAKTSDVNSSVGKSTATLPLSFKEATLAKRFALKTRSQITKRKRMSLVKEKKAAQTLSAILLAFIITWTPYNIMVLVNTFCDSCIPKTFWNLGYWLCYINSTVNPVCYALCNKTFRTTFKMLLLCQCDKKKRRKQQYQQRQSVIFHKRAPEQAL

[9] = target: Muscarinic acetylcholine receptor M1 (Homo sapiens, UniProt P11229, Y381A); test: Agonist activity at human muscarinic M1 receptor Y381A mutant expressed in BHK-21 cells assessed as calcium mobilization for 6 mins by Calcium4-based staining; assay type: functional, cell-based
Muscarinic acetylcholine receptor M1 (Homo sapiens, UniProt P11229, Y381A), sequence (P11229 whole entry Y381A): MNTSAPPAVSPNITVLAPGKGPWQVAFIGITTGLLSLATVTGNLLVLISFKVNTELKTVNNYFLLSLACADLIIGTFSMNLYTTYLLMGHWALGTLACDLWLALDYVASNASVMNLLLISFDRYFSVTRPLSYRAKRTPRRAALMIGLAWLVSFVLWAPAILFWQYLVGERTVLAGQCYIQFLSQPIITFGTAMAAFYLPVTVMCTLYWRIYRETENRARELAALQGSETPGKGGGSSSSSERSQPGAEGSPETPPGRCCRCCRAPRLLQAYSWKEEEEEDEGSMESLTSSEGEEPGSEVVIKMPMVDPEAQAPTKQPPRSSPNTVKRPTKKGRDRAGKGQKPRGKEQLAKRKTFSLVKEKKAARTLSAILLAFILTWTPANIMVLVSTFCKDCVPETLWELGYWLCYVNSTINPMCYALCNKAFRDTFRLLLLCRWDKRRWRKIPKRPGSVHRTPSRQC

[10] = target: T4, Muscarinic acetylcholine receptor M4 (Homo sapiens) (UniProt P08173); test: Agonist activity at human muscarinic M4 receptor expressed in BHK-21 cells assessed as calcium mobilization at 10 uM for 6 mins by Calcium4-based staining relative to acetylcholine; assay type: functional, cell-based
T4 sequence (whole entry): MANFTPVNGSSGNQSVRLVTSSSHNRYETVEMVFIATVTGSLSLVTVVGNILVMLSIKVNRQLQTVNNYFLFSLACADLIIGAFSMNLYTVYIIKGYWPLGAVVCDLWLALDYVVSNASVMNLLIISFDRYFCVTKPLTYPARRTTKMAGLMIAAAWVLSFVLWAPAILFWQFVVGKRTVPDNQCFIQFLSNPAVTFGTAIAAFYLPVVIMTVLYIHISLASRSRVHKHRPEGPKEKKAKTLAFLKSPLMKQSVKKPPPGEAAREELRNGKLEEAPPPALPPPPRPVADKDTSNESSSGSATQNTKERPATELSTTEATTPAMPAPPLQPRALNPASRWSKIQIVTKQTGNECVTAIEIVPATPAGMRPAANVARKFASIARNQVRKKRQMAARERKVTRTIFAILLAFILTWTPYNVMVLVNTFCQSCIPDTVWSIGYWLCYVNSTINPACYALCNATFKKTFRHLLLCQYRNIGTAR

[11] = test system: Hepatocyte; test: Intrinsic clearance in Sprague-Dawley rat hepatocytes at 1 uM after 60 mins; assay type: ADME, cell-based; settings: 1 h
[12] = target: T5, Muscarinic acetylcholine receptor M5 (Homo sapiens) (UniProt P08912); test: Agonist activity at human muscarinic M5 receptor expressed in BHK-21 cells assessed as calcium mobilization at 10 uM for 6 mins by Calcium4-based staining relative to acetylcholine; assay type: functional, cell-based
T5 sequence (whole entry): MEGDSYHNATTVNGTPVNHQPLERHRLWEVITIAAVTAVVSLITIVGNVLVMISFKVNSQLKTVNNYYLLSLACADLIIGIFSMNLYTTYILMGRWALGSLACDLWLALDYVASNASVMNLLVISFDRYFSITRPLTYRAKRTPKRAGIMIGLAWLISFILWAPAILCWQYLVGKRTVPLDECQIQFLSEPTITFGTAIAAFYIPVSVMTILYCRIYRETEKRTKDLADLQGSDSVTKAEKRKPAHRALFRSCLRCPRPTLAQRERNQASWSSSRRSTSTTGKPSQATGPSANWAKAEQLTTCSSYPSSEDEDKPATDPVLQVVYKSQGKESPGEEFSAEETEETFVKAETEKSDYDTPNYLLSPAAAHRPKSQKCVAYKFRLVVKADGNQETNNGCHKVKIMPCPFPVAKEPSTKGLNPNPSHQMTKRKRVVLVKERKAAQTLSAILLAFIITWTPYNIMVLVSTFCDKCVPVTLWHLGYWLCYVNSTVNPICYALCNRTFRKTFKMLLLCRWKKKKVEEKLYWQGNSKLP

[13] = test system: Liver microsomes; test: Intrinsic clearance in rat liver microsomes at 1 uM after 60 mins; assay type: ADME, Microsome; settings: 1 h
[14] = Plasma clearance in […] Sprague-Dawley rat; assay type: ADME, organism-based
[15] = target: T6, Muscarinic acetylcholine receptor M2 (Homo sapiens) (UniProt P08172); test: Agonist activity at human muscarinic M2 receptor expressed in CHO-K1 cells assessed as calcium mobilization at 10 uM for 6 mins by Calcium4-based staining relative to acetylcholine; assay type: functional, cell-based
T6 sequence (whole entry): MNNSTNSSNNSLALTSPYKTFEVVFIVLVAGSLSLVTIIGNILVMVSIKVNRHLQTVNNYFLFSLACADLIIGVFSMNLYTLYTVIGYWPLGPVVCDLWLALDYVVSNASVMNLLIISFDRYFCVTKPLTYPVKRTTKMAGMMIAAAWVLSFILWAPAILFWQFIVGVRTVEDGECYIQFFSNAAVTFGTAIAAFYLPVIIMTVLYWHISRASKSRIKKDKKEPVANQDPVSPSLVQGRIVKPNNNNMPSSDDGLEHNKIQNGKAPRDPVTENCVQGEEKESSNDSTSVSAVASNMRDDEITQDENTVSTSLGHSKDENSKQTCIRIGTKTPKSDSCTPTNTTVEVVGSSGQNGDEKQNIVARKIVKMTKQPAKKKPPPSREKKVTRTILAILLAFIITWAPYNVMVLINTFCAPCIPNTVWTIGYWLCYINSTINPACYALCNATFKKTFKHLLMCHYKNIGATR

[16] = target: T2, D(2) dopamine receptor; test: Displacement of [3H]raclopride from human D2L receptor expressed in CHO cells at 10 uM after 60 mins by scintillation proximity assay; assay type: cell-based

Compound | CLH [1] [L/min] | Emax [2] [%] | Ki [3] [nM] | EC50 [4] [nM] | IC50 [5] [nM] | other results
O=C1COc2ccccc2N1CCCN1CCC(n2c(=O)[nH]c3cccc(F)c32)CC1 | 12 | 22 | 41 |  |  | 
O=C1COc2ccccc2N1CCCN1CCC(n2c(=O)[nH]c3cc(F)ccc32)CC1 | 8.8 |  | 2.5 | 66 | 1900 | 
O=C1CCc2cccnc2N1CCCN1CCC(n2c(=O)[nH]c3ccccc32)CC1 | 1.3 |  | 600 | 20 |  | 
CC(=O)OCC[N+](C)(C)C |  |  |  |  |  | Emax [8]: 100%
O=C1COc2ccccc2N1CCCN1CCC(n2c(=O)[nH]c3ncccc32)CC1 | 2.6 | 8 | 650 |  |  | 
O=C1COc2ccccc2N1CCCN1CCC(n2c(=O)[nH]c3ccncc32)CC1 | 0.9 |  | > 9500 | 1200 | > 50000 | 
O=c1[nH]c2ccccc2n1C1CCN(CCOc2ccccc2)CC1 [OXIPEROMIDE] | 1.4 |  | 5.5 | 400 |  | pKa [6]: 7.4; logP [7]: 3.4
O=C1COc2ccccc2N1CCCN1CCC(n2c(=O)[nH]c3cnccc32)CC1 | 1.7 | 4 | 1350 |  | 46000 | 
O=C1COc2ccccc2N1CCCN1CCC(n2c(=O)[nH]c3cccnc32)CC1 | 3.5 |  | 1250 | 1700 | 13000 | 
O=C1CCc2ccccc2N1OCCN1CCC(n2c(=O)[nH]c3ccccc32)CC1 | 2.3 | 31 | 55 |  |  | 
O=C1COc2ccccc2N1CCCN1CCC(n2c(=O)[nH]c3c(F)cccc32)CC1 | 13 |  | 15 | 110 | 3400 | 
O=C(Cc1ccccc1)NC1CCN(CCCN2C(=O)COc3ccccc32)CC1 | 3.4 |  | > 5000 |  | 20000 | pKa [6]: 7.9; logP [7]: 2.4

Continued, in another order:

CLH [1] [L/min] | Emax [2] [%] | Ki [3] [nM] | EC50 [4] [nM] | Compound | IC50 [5] [nM] | other results
9.4 | 0 | 1100 |  | O=C1CCc2cnccc2N1CCCN1CCC(n2c(=O)[nH]c3ccccc32)CC1 |  | 
4.2 |  | 60 | 68 | O=C1CCc2c(F)cccc2N1CCCN1CCC(n2c(=O)[nH]c3ccccc32)CC1 |  | 
9 |  | 42 | 160 | O=C1CCc2ccccc2N1CCCN1CCC(c2ccc3[nH]ccc3c2)CC1 | 4400 | pKa [6]: 9; logP [7]: 4.1
5.1 |  | 16 | 73 | O=C1COc2ccccc2N1CCCN1CCC(n2c(=O)[nH]c3ccccc32)CC1 |  | 
7.8 | 23 | 90 |  | O=C1CCc2ccc(F)cc2N1CCCN1CCC(n2c(=O)[nH]c3ccccc32)CC1 |  | 
8.7 |  | 14 | 44 | O=C1COc2ccccc2N1CCCN1CCC(n2c(=O)[nH]c3ccc(F)cc32)CC1 | 4400 | 
3.9 |  | 9.5 | 110 | O=C1CCc2ccccc2N1CCCN1CCC(n2c(=O)[nH]c3ccccc32)CC1 |  | EC50 [9]: 6.3 nM; pKa [6]: 7.6; Emax [10]: 8%; CLH [11]: 160 mL/min; Emax [12]: 0%; CLH [13]: 130 mL/min; Emax [8]: 0%; CL/F [14]: 50 mL/min/kg; Emax [15]: 0%; logP [7]: 2.8
5.5 |  | 95 | 300 | O=C1CCc2cccc(F)c2N1CCCN1CCC(n2c(=O)[nH]c3ccccc32)CC1 |  | 
6.2 | 24 | 6.5 |  | O=C1CCc2cc(F)ccc2N1CCCN1CCC(n2c(=O)[nH]c3ccccc32)CC1 |  | 
2.8 |  | 2200 | 12 | O=C1CCc2ncccc2N1CCCN1CCC(n2c(=O)[nH]c3ccccc32)CC1 |  | 
3.6 | 7 |  |  | O=C1CCc2ccncc2N1CCCN1CCC(n2c(=O)[nH]c3ccccc32)CC1 |  | Activity [16]: 55%
